Results taken from ChEMBL document CHEMBL1125497, “Synthesis and anticonvulsant activity of enaminones” (J Med Chem, 1992).

Legend:
[1] = Antiepileptic activity in male CF1 mice 30 min after administration measured in subcutaneous pentylenetetrazole (scMet) test at a dose of 300 mg/kg (no. of animals treated /protected); activity value is 0/1; format: functional, Mus musculus
[2] = Antiepileptic activity in male CF1 mice 30 min after administration measured in subcutaneous pentylenetetrazole (scMet) test at a dose of 100 mg/kg (no. of animals treated /protected); activity value is 0/1; format: functional, Mus musculus
[3] = Antiepileptic activity in male CF1 mice 4 hr after administration measured in maximum electroshock seizure(MES) test at a dose of 100 mg/kg (no. of animals treated /protected); activity value is 0/3; format: functional, Mus musculus
[4] = Antiepileptic activity in male CF1 mice 4 hr after administration measured in maximum electroshock seizure(MES) test at a dose of 300 mg/kg (no. of animals treated /protected); activity value is 0/1; format: functional, Mus musculus
[5] = Antiepileptic activity in male CF1 mice 30 min after administration measured in maximum electroshock seizure(MES) test at a dose of 100 mg/kg (no. of animals treated /protected); activity value is 1/3; format: functional, Mus musculus
[6] = Antiepileptic activity in male CF1 mice 30 min after administration measured in maximum electroshock seizure(MES) test at a dose of 300 mg/kg (no. of animals treated /protected); activity value is 1/1; format: functional, Mus musculus
[7] = Antiepileptic activity in male CF1 mice 30 min after administration measured in neurological toxicity (Tox) test at a dose of 100 mg/kg (no. of animals treated /protected); activity value is 0/8; format: functional, Mus musculus
[8] = Antiepileptic activity in male CF1 mice 4 hr after administration measured in neurological toxicity (Tox) test at a dose of 100 mg/kg (no. of animals treated /protected); activity value is 0/4; format: functional, Mus musculus
[9] = Antiepileptic activity in male CF1 mice 4 hr after administration measured in neurological toxicity (Tox) test at a dose of 300 mg/kg (no. of animals treated /protected); activity value is 0/2; format: functional, Mus musculus
[10] = Antiepileptic activity in male CF1 mice 4 hr after administration measured in subcutaneous pentylenetetrazole (scMet) test at a dose of 100 mg/kg (no. of animals treated /protected); activity value is 0/1; format: functional, Mus musculus
[11] = Antiepileptic activity in male CF1 mice 4 hr after administration measured in subcutaneous pentylenetetrazole (scMet) test at a dose of 300 mg/kg (no. of animals treated /protected); activity value is 0/1; format: functional, Mus musculus
[12] = Dose at which anticonvulsant activity was observed in mice; format: functional, Mus musculus
[13] = Antiepileptic activity in male CF1 mice 30 min after administration measured in neurological toxicity (Tox) test at a dose of 300 mg/kg (no. of animals treated /protected); activity value is 0/4; format: functional, Mus musculus
[14] = Dose elevating electroshock induced seizure by 20% in CF1 mice after ip administration.; format: functional, Mus musculus
In short: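 In CF1 male mice (ca. 24–34 g), compound was given ip in 0.5% methylcellulose. The current giving hind limb extension in 50% of mice was found by the up-and-down method, with 15–25 mice per group and a vehicle control group run with each experimental group. At least three doses were tested. The dose raising threshold current by 20% was taken from a plot of dose against % threshold increase.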

[15] = Dose protecting 50% of the mice from tonic hind limb extension at the time of […] after ip administration.; format: functional; details: Mus musculus, Hindlimb
In short: (§1)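 Phase II quantification in CF1 male mice (ca. 24–34 g), dosing ip or po in 0.5% methylcellulose suspension. ED50 is protection from tonic hind limb extension in MES. TD50 is rotorod neurotoxicity. Both were read at time of peak effect and derived by Litchfield–Wilcoxon with 95% confidence limits.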

[16] = Dose protecting 50% of the mice from tonic hind limb extension at the time of peak convulsant effect after po administration.; format: functional; details: Mus musculus, Hindlimb; in short: as §1
[17] = Antiepileptic activity in male CF1 mice 30 min after administration measured in subcutaneous pentylenetetrazole (scMet) test at a dose of 100 mg/kg (no. of animals treated /protected) activity value is 0/1; format: functional, Mus musculus
[18] = Dose showing neurotoxicity in 50% of the at the time of peak neurotoxic effect in CF1 MICE after ip administration.; format: toxicity, organism-based; details: CF1, mouse, in vivo
In short: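 CF1 male mice (ca. 24–34 g), dosed ip in 0.5% methylcellulose suspension. Neurotoxicity measured by the rotorod test at the time of peak neurotoxic effect. TD50 and confidence limits by the Litchfield-Wilcoxon method.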

[19] = Time of peak anticonvulsant effect in CF1 MICE after ip administration.; format: functional, Mus musculus
In short: (§2)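 Male CF1 mice (ca. 24–34 g), compound in 0.5% methylcellulose suspension given ip or po; time (h) at which MES protection (against tonic hind limb extension) peaked was recorded and used for ED50 determination.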

[20] = Time of peak anticonvulsant effect in CF1 MICE after po administration.; format: functional, Mus musculus; in short: as §2
[21] = Time of peak neurotoxic effect in CF1 MICE after ip administration.; format: ADME, organism-based; details: mouse, in vivo
In short: (§3)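 Male CF1 mice (ca. 24–34 g), compound ip in 0.5% methylcellulose suspension; neurological deficit assessed by rotorod test, time (h) of peak neurotoxic effect recorded for TD50 determination.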

[22] = Antiepileptic activity in male CF1 mice 4 hr after administration measured in maximum electroshock seizure(MES) test at a dose of 300 mg/kg (no. of animals treated /protected); activity value is 1/1; format: functional, Mus musculus
[23] = Antiepileptic activity in male CF1 mice 4 hr after administration measured in subcutaneous pentylenetetrazole (scMet) test at a dose of 100 mg/kg; activity value is 0/1; format: functional, Mus musculus
[24] = Antiepileptic activity in male CF1 mice 30 min after administration measured in neurological toxicity (Tox) test at a dose of 300 mg/kg (no. of animals treated /protected); activity value is 1/4; format: functional, Mus musculus
[25] = Protective index was measured as TD50/MES ED50 in mice on ip administration; format: ADME, organism-based; details: mouse, in vivo, read-out: PI
In short: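 Male CF1 mice (ca. 24–34 g), compound given ip as 0.5% methylcellulose suspension. MES ED50 = dose protecting 50% from tonic hind limb extension; TD50 = median neurotoxic dose by rotorod; both at time of peak effect, with confidence limits by Litchfield and Wilcoxon. PI = TD50/MES ED50.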

[26] = Anticonvulsant activity administered intraperitoneally in CF1 mice is the ability to protect the mice from MES(maximal electroshock seizure).; format: functional; details: Mus musculus, ip
[27] = Time of peak anticonvulsant effect in CF1 mice; format: functional, Mus musculus; in short: as §2
[28] = Time of peak neurotoxic effect in CF1 mice; format: ADME; details: mouse, in vivo; in short: as §3
Rattus norvegicus [29] = test: Dose reducing the seizure severity in rat cornea 1 hr after peroral administration; format: functional; details: po
In short: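 Same corneal-kindled Sprague-Dawley rat procedure with the drug given po. Vehicles: 0.5% methylcellulose, 0.9% NaCl or corn oil. Single shock at the time of peak effect, scored on the modified Racine scale. ED50 by Litchfield-Wilcoxon, taken as the dose that reduced seizure severity by 50%.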

Rattus norvegicus [30] = test: Average seizure score for the rat cornea 0.5 hr after intraperitoneal administration of 15 mg/Kg of compound; format: functional
In short: (§4)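 Sprague-Dawley rats (85–95 g initial weight) kindled by corneal stimulation (4 s, 8 mA) twice daily for 5 to 6 days, then once daily until 10 consecutive stage 5 seizures. Butacaine sulfate 1% applied to the cornea as a topical anaesthetic. After a vehicle shock and a 2-day shock-free period, drug given ip, then a single shock at the time of peak effect. Scored on the modified Racine scale (0–5).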

Rattus norvegicus [31] = test: Average seizure score for the rat cornea 0.5 hr after intraperitoneal administration of 20 mg/Kg of compound; format: functional; in short: as §4
Rattus norvegicus [32] = test: Average seizure score for the rat cornea 0.5 hr after intraperitoneal administration of 0 mg/Kg of compound; format: functional; in short: as §4
Rattus norvegicus [33] = test: Average seizure score for the rat cornea 0.5 hr after intraperitoneal administration of 30 mg/Kg of compound; format: functional; in short: as §4
Rattus norvegicus [34] = test: Intraperitoneal dose (0 mg/Kg) reducing rat corneal kindling 0.5 hr after administration.; format: functional; in short: as §4
Rattus norvegicus [35] = test: Intraperitoneal dose (15 mg/Kg) reducing rat corneal kindling 0.5 hr after administration.; format: functional; in short: as §4
Rattus norvegicus [36] = test: Intraperitoneal dose (20 mg/Kg) reducing rat corneal kindling 0.5 hr after administration.; format: functional; in short: as §4
Rattus norvegicus [37] = test: Intraperitoneal dose (25 mg/Kg) reducing rat corneal kindling 0.5 hr after administration.; format: functional; in short: as §4
Rattus norvegicus [38] = test: Intraperitoneal dose (30 mg/Kg) reducing rat corneal kindling 0.5 hr after administration.; format: functional; in short: as §4
Rattus norvegicus [39] = test: Dose reducing the seizure severity in rat cornea 0.5 hr after peroral administration.; format: functional; details: po
In short: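 Sprague-Dawley rats (85–95 g initial) were kindled with 4 s, 8 mA corneal stimulations (butacaine anesthesia) to 10 consecutive stage 5 seizures. After a vehicle shock and a 2-day shock-free period, test drug was given ip or po and a single shock applied at time of peak effect. Seizures were scored on a modified Racine 0–5 scale. ED50 is the dose reducing severity by 50% (Litchfield–Wilcoxon).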

[40] = Oral dose producing neurotoxic effects in 50% of rats; format: ADME, organism-based; details: rat, in vivo
In short: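 Phase VI screen in male Sprague-Dawley rats dosed orally. MES protection and rotorod toxicity were scored as animals responding over animals tested at 0.25, 0.5, 1, 2 and 4 h.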

| SMILES | Activity [1] | Activity [3] | Activity [5] | Activity [6] | Activity [7] | Activity [8] | Activity [9] | Activity [11] | Dose [12] | Dose [14] | ED50 [15] | TD50 [18] | TPE [19] | TPE [21] | TPE [27] | TPE [28] | other results |
| --- | --- | --- | --- | --- | --- | --- | --- | --- | --- | --- | --- | --- | --- | --- | --- | --- | --- |
| COC(=O)C1C(=O)C=C(Nc2cc(OC)ccc2OC)CC1C (stereo unspecified) | 0 | 0 | 1 | 1 | 0 | 0 | 0 | 0 | <=100 mg kg-1 |  |  |  |  |  |  |  | Activity [2]: 0; Activity [4]: 0; Activity [10]: 0; Activity [13]: 0 |
| CC1(C)CC(O)=C/C(=N\Cc2ccccc2)C1 | 0 | 0 | 1 | 1 | 0 | 0 | 0 | 0 | >100 mg/kg | 20 mg/kg | 53 mg/kg | 148 mg/kg | 0.5 | 0.25 |  |  | ED50 [16]: 211 mg/kg; Activity [17]: 0; TPE [20]: 0.5; Activity [22]: 1; Activity [23]: 0; Activity [24]: 1; selectivity ratio [25]: 2.8 |
| NC(=O)N1c2ccccc2C=Cc2ccccc21 [CARBAMAZEPINE] |  |  |  |  |  |  |  |  |  |  |  |  |  |  | 0.25 | 0.25 | ED50 [26]: 8.8 mg/kg |
| O=C1CN=C(c2ccccc2Cl)c2cc([N+](=O)[O-])ccc2N1 [CLONAZEPAM] |  |  |  |  |  |  |  |  |  |  |  |  |  |  |  |  | ED50 (Rattus norvegicus [29]): 0.7 mg/kg |
| CCC1(c2ccccc2)C(=O)NC(=O)NC1=O [PHENOBARBITAL] |  |  |  |  |  |  |  |  |  | 3 mg/kg | 18 mg/kg | 92 mg/kg | 1 | 1 |  |  | Average seizure score (Rattus norvegicus [30]): 2.7; Average seizure score (Rattus norvegicus [31]): 1.7; Average seizure score (Rattus norvegicus [32]): 5; Average seizure score (Rattus norvegicus [33]): 1.3; Reduction (Rattus norvegicus [34]): 0%; Reduction (Rattus norvegicus [35]): 47%; Reduction (Rattus norvegicus [36]): 68%; Reduction (Rattus norvegicus [37]): 70%; Reduction (Rattus norvegicus [38]): 74% |
| O=C1NC(=O)C(c2ccccc2)(c2ccccc2)N1 [PHENYTOIN] |  |  |  |  |  |  |  |  |  |  |  |  |  |  | 2 | 2 | ED50 (Rattus norvegicus [39]): > 100 mg/kg; TD50 [40]: > 3000 mg/kg |
